# Experiments:
# [1] = Cytotoxicity against human OVCAR5 cells assessed as cell growth at 10 uM after 48 hrs by SRB assay relative to untreated control; format: functional; settings: OVCAR-5, 48 h, read-out: Activity
# Outline: (§1)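 NCI-60 one-dose screen: each agent added at 10 µM, cultures incubated 48 h. Endpoint by sulforhodamine B protein-binding dye read spectrophotometrically; growth expressed as percent of untreated control cells.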
# [2] = Cytotoxicity against human Hs578T cells assessed as cell growth at 10 uM after 48 hrs by SRB assay relative to untreated control; format: functional; settings: Hs-578T, read-out: Activity
# Outline: (§2)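 NCI-60 panel screen at a single concentration of 10 μM with 48 h incubation. Cell density measured by sulforhodamine B protein-binding dye and read spectrophotometrically. Growth expressed as percent of untreated control cells.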
# [3] = tested on: SNB-75; assay: Cytotoxicity against human SNB75 cells assessed as cell growth at 10 uM after 48 hrs by SRB assay relative to untreated control; format: functional; settings: SNB-75, 48 h, read-out: Activity
# Outline: (§3)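 NCI-60 single-dose screen. Compounds were added to the cultures at 10 μM and incubated for 48 h. The end point was sulforhodamine B protein staining read spectrophotometrically. Growth is reported as percent of untreated control cells.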
# [4] = Cytotoxicity against human UO31 cells assessed as cell growth at 10 uM after 48 hrs by SRB assay relative to untreated control; format: functional; settings: UO-31, 48 h, read-out: Activity; outline: as §3
# [5] = tested on: K562; assay: Cytotoxicity against human K562 cells assessed as cell growth at 10 uM after 48 hrs by SRB assay relative to untreated control; format: functional; settings: K562, 48 h, read-out: Activity; outline: as §2
# [6] = tested on: UACC-62; assay: Cytotoxicity against human UACC62 cells assessed as cell growth at 10 uM after 48 hrs by SRB assay relative to untreated control; format: functional; settings: UACC-62, 48 h, read-out: Activity; outline: as §3
# [7] = tested on: A498; assay: Cytotoxicity against human A498 cells assessed as cell growth at 10 uM after 48 hrs by SRB assay relative to untreated control; format: functional; settings: A498, 48 h, read-out: Activity; outline: as §2
# [8] = tested on: MOLT-4; assay: Cytotoxicity against human MOLT4 cells assessed as cell growth at 10 uM after 48 hrs by SRB assay relative to untreated control; format: functional; settings: MOLT-4, 48 h, read-out: Activity; outline: as §1
# [9] = tested on: TK-10; assay: Cytotoxicity against human TK10 cells assessed as cell growth at 10 uM after 48 hrs by SRB assay relative to untreated control; format: functional; settings: TK-10, 48 h, read-out: Activity; outline: as §3
# [10] = tested on: SF-539; assay: Cytotoxicity against human SF539 cells assessed as cell growth at 10 uM after 48 hrs by SRB assay relative to untreated control; format: functional; settings: SF-539, 48 h, read-out: Activity; outline: as §1
# [11] = tested on: RXF 393; assay: Cytotoxicity against human RXF393 cells assessed as cell growth at 10 uM after 48 hrs by SRB assay relative to untreated control; format: functional; settings: RXF 393, 48 h, read-out: Activity; outline: as §1
# [12] = tested on: SR; assay: Cytotoxicity against human SR cells assessed as cell growth at 10 uM after 48 hrs by SRB assay relative to untreated control; format: functional; settings: read-out: Activity; outline: as §3
# [13] = tested on: LOX IMVI; assay: Cytotoxicity against human LOXIMVI cells assessed as cell growth at 10 uM after 48 hrs by SRB assay relative to untreated control; format: functional; settings: read-out: Activity; outline: as §2
# [14] = tested on: MCF7; assay: Cytotoxicity against human MCF7 cells assessed as cell growth at 10 uM after 48 hrs by SRB assay relative to untreated control; format: functional; settings: MCF7, 48 h, read-out: Activity; outline: as §2
# [15] = tested on: MDA-MB-468; assay: Cytotoxicity against human MDA-MB-468 cells assessed as cell growth at 10 uM after 48 hrs by SRB assay relative to untreated control; format: functional; settings: MDA-MB-468, 48 h, read-out: Activity; outline: as §1
# [16] = tested on: OVCAR-3; assay: Cytotoxicity against human OVCAR3 cells assessed as cell growth at 10 uM after 48 hrs by SRB assay relative to untreated control; format: functional; settings: OVCAR-3, 48 h, read-out: Activity; outline: as §1
# [17] = tested on: BT-549; assay: Cytotoxicity against human BT549 cells assessed as cell growth at 10 uM after 48 hrs by SRB assay relative to untreated control; format: functional; settings: BT-549, 48 h, read-out: Activity; outline: as §2
# [18] = tested on: NCI-H322M; assay: Cytotoxicity against human NCI-H322M cells assessed as cell growth at 10 uM after 48 hrs by SRB assay relative to untreated control; format: functional; settings: read-out: Activity; outline: as §1
# [19] = tested on: CAKI-1; assay: Cytotoxicity against human Caki1 cells assessed as cell growth at 10 uM after 48 hrs by SRB assay relative to untreated control; format: functional; settings: CAKI-1, 48 h, read-out: Activity; outline: as §2
# [20] = tested on: MDA-MB-435; assay: Cytotoxicity against human MDA-MB-435 cells assessed as cell growth at 10 uM after 48 hrs by SRB assay relative to untreated control; format: functional; settings: MDA-MB-435, 48 h, read-out: Activity; outline: as §1
# [21] = tested on: COLO 205; assay: Cytotoxicity against human COLO205 cells assessed as cell growth at 10 uM after 48 hrs by SRB assay relative to untreated control; format: functional; settings: COLO 205, 48 h, read-out: Activity; outline: as §2
# [22] = tested on: HL-60(TB); assay: Cytotoxicity against human HL-60(TB) cells assessed as cell growth at 10 uM after 48 hrs by SRB assay relative to untreated control; format: functional; settings: HL-60, 48 h, read-out: Activity
# Outline: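 NCI-60 human tumour cell line panel; a single 10 µM concentration was added to the cultures and incubated 48 h. Endpoint was sulforhodamine B protein-binding dye read spectrophotometrically, with growth reported as percent of untreated control cells.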
# [23] = species: Ovis aries; assay: Inhibition of sheep brain tubulin polymerization at 100 uM after 40 mins by DAPI staining-based fluorescence assay
# Outline: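 Microtubular protein was purified from sheep brain by two assembly/disassembly cycles (37 °C/0 °C) in MES buffer (100 mM MES pH 6.6, 1 mM EGTA, 0.5 mM MgCl₂). Compound in DMSO was added to 10 µM tubulin with 10 µM DAPI and incubated 40 min at RT. GTP (1 mM) was then added, and assembly was followed by DAPI fluorescence at 37 °C.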
# [24] = tested on: NCI-H460; assay: Cytotoxicity against human NCI-H460 cells assessed as cell growth at 10 uM after 48 hrs by SRB assay relative to untreated control; format: functional; settings: NCI-H460, 48 h, read-out: Activity; outline: as §1
# [25] = tested on: SK-MEL-28; assay: Cytotoxicity against human SK-MEL-28 cells assessed as cell growth at 10 uM after 48 hrs by SRB assay relative to untreated control; format: functional; settings: SK-MEL-28, 48 h, read-out: Activity; outline: as §3
# [26] = tested on: OVCAR-8; assay: Cytotoxicity against human OVCAR8 cells assessed as cell growth at 10 uM after 48 hrs by SRB assay relative to untreated control; format: functional; settings: OVCAR-8, 48 h, read-out: Activity; outline: as §1
# [27] = tested on: SNB-19; assay: Cytotoxicity against human SNB19 cells assessed as cell growth at 10 uM after 48 hrs by SRB assay relative to untreated control; format: functional; settings: SNB-19, 48 h, read-out: Activity; outline: as §3
# [28] = tested on: RPMI-8226; assay: Cytotoxicity against human RPMI8226 cells assessed as cell growth at 10 uM after 48 hrs by SRB assay relative to untreated control; format: functional; settings: RPMI-8226, 48 h, read-out: Activity; outline: as §1
SMILES,growth at 10 µM [1],growth at 10 µM [2],growth at 10 µM [3],growth at 10 µM [4],growth at 10 µM [5],growth at 10 µM [6],growth at 10 µM [7],growth at 10 µM [8],growth at 10 µM [9],growth at 10 µM [10],growth at 10 µM [11],growth at 10 µM [12],growth at 10 µM [13],growth at 10 µM [14],growth at 10 µM [15],growth at 10 µM [16],growth at 10 µM [17],growth at 10 µM [18],growth at 10 µM [19],growth at 10 µM [20],other results
C[C@H]1NC(c2ccc(Br)cc2)=Nc2nc3ccccn3c2C1=O,98.2%,86.5%,89.3%,51.5%,84.8%,84%,87.6%,79.7%,98.3%,95.5%,94.8%,77.7%,92.3%,65.1%,102%,95.9%,75.5%,86.1%,93.2%,95.4%,growth at 10 µM [21]: 106%; growth at 10 µM [22]: 91.1%; inhibition [23]: 26%; growth at 10 µM [24]: 101%; growth at 10 µM [25]: 97.5%; growth at 10 µM [26]: 94.5%; growth at 10 µM [27]: 92.5%; growth at 10 µM [28]: 91%
C[C@@H]1NC(c2ccc(Br)cc2)=Nc2nc3ccccn3c2C1=O,82.4%,71.3%,50.2%,62%,24.3%,49.2%,69.9%,57.5%,110%,74.7%,68.2%,30%,52.4%,20.9%,-0.5%,17.3%,49.3%,74%,44.1%,-13%,growth at 10 µM [21]: 26.3%; inhibition [23]: 8%; growth at 10 µM [24]: 32.5%; growth at 10 µM [25]: 66.2%; growth at 10 µM [26]: 72.5%; growth at 10 µM [27]: 82.6%; growth at 10 µM [28]: 94%
COc1ccc(C2=Nc3nc4ccccn4c3C(=O)[C@H](C)N2)cc1,101%,98.3%,81.9%,55.6%,86.8%,94.3%,105%,84.4%,99.2%,97.3%,121%,80.4%,87.6%,72%,76.5%,98.3%,85.7%,80.3%,93.5%,90.2%,growth at 10 µM [21]: 97.5%; growth at 10 µM [22]: 90.6%; inhibition [23]: 20%; growth at 10 µM [24]: 105%; growth at 10 µM [25]: 105%; growth at 10 µM [26]: 97.4%; growth at 10 µM [27]: 99.1%; growth at 10 µM [28]: 88.5%
C[C@@H]1NC(c2ccc(N(C)C)cc2)=Nc2nc3ccccn3c2C1=O,90.5%,83.3%,70%,53.7%,82.2%,83.7%,88.8%,84.2%,86%,92.7%,111%,86.6%,87%,66%,72.3%,101%,88.1%,69.2%,89.7%,94.5%,growth at 10 µM [21]: 94.2%; growth at 10 µM [22]: 89.6%; inhibition [23]: 55%; growth at 10 µM [24]: 91.9%; growth at 10 µM [25]: 113%; growth at 10 µM [26]: 88.2%; growth at 10 µM [27]: 95.2%; growth at 10 µM [28]: 84.9%
C[C@@H]1NC(c2ccccc2)=Nc2nc3ccccn3c2C1=O,114%,93.8%,82.8%,82.5%,108%,104%,84.6%,98.2%,135%,108%,104%,106%,84.2%,67.2%,99.9%,103%,93.2%,102%,81.8%,91.6%,growth at 10 µM [21]: 109%; growth at 10 µM [22]: 135%; inhibition [23]: 7%; growth at 10 µM [24]: 104%; growth at 10 µM [25]: 113%; growth at 10 µM [27]: 106%; growth at 10 µM [28]: 85.7%
Cc1ccc(C2=Nc3nc4ccccn4c3C(=O)[C@H](C)N2)cc1,94%,94.8%,68%,45.9%,47.1%,80.1%,99.1%,75.9%,96%,90%,105%,42.2%,88.6%,71.2%,91.1%,90.4%,85.7%,81.7%,86.1%,25.7%,growth at 10 µM [21]: 80.4%; growth at 10 µM [22]: 87.5%; inhibition [23]: 16%; growth at 10 µM [24]: 94.5%; growth at 10 µM [25]: 88.9%; growth at 10 µM [26]: 93.8%; growth at 10 µM [27]: 95.5%; growth at 10 µM [28]: 88.6%

# Reference: ChEMBL document CHEMBL3124806, “Imidazopyridine-fused [1,3]-diazepinones: synthesis and antiproliferative activity” (Eur J Med Chem, 2014)
